Experimental data as given in ChEMBL document CHEMBL1125566, “N-methylcarbamate derivatives of ellipticine and olivacine with cytotoxic activity against four human lung cancer cell lines” (J Med Chem, 1992).

Key:
Assay type in all cases: functional, cell-based
NCI-H417 [1] = assay: Cytotoxicity against N 417 human lung cancer cell line
Method in brief: (§1)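 SCLC floating cultures, grown in RPMI 1640 at 37 °C under 5% CO2, disaggregated by gentle pipetting, collected by sedimentation, and plated at 8000 cells/well. Drug (DMSO, then BSA and phosphate buffer dilutions) applied for 1 h, then centrifuged and washed twice with RPMI 1640. After 4 days at 37 °C, MTT was added for 4 h and formazan in DMSO read at 540 nm. IC50 is 50% growth inhibition.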

NCI-H460 [2] = assay: Cytotoxicity against H 460 human lung cancer cell line
Method in brief: (§2)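 Non-SCLC adherent cells, grown in RPMI 1640 at 37 °C under 5% CO2, trypsinized, resuspended in RPMI-1640/2% FBS, and plated at 2500 cells/well. Drug (DMSO, then BSA and phosphate buffer dilutions) applied for 1 h, then centrifuged and washed twice. Cells were kept 4 days at 37 °C, given MTT for 4 h, formazan dissolved in DMSO, and read at 540 nm. IC50 is the concentration giving 50% growth inhibition.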

NCI-H358 [3] = assay: Cytotoxicity against H 358 human lung cancer cell line; method in brief: as §2
NCI-H69 [4] = assay: Cytotoxicity against H69 human lung cancer cell line; method in brief: as §1
NCI-H417 [5] = assay: Compound was evaluated for inhibitory activity against N 417 human lung cancer cell line; method in brief: as §1
NCI-H69 [6] = assay: Compound was evaluated for inhibitory activity against H69 human lung cancer cell line; method in brief: as §1
NCI-H460 [7] = assay: Compound was evaluated for inhibitory activity against H 460 human lung cancer cell line; method in brief: as §2
NCI-H358 [8] = assay: Compound was evaluated for inhibitory activity against H 358 human lung cancer cell line; method in brief: as §2

Row | IC50 (NCI-H417 [5]) [nM] | IC50 (NCI-H69 [6]) [nM] | IC50 (NCI-H460 [7]) [nM] | IC50 (NCI-H358 [8]) [nM] | Compound | IC50 (NCI-H417 [1]) [nM] | IC50 (NCI-H460 [2]) [nM] | IC50 (NCI-H358 [3]) [nM] | IC50 (NCI-H69 [4]) [nM]
1 |  |  |  |  | COc1ccc2[nH]c3c(C)c4ccnc(CO)c4cc3c2c1 | 1300 | 1900 | 1300 | 1300
2 |  |  |  |  | COc1ccc2[nH]c3c(C)c4ccnc(COC(C)=O)c4cc3c2c1 | 2800 | 1700 | 2000 | 1400
3 | 900 | 1800 | 1800 | 1500 | COc1ccc2[nH]c3c(C)c4ccnc(C=O)c4cc3c2c1 |  |  |  | 
4 |  |  |  |  | Cc1c2ccncc2c(C)c2c1[nH]c1ccc(O)cc12 | 3500 | 2800 | 5800 | 1700
5 |  |  |  |  | Cc1c2cnccc2c(CO)c2[nH]c3ccc(O)cc3c12 | 1800 | 950 | 1500 | 1600
6 |  |  |  |  | CNC(=O)OCc1c2cnccc2c(C)c2[nH]c3ccc(OC)cc3c12 | 40 | 20 | 90 | 170
7 | 1800 | 1200 | 2100 | 2100 | COc1ccc2[nH]c3c(C)c4ccnc(C)c4cc3c2c1 |  |  |  | 
8 |  |  |  |  | CNC(=O)OCc1nccc2c(C)c3[nH]c4ccc(OC)cc4c3cc12 | 100 | 70 | 110 | 140
9 |  |  |  |  | CNC(=O)OCc1c2ccncc2c(C)c2c1[nH]c1ccccc12 | 330 | 170 | 190 | 860
10 |  |  |  |  | CNC(=O)OCc1c2ccncc2c(C)c2c1[nH]c1ccc(OC)cc12 | 90 | 60 | 100 | 220
11 | 3400 | 1700 | 1800 | 2300 | Cc1nccc2c(C)c3[nH]c4ccccc4c3cc12 |  |  |  | 
12 | > 48000 | > 48000 | > 48000 | > 48000 | Cc1c2cc[n+](C)cc2c(C)c2c1[nH]c1ccc(O)cc12 [ELLIPTINIUM] |  |  |  | 
13 | 230 | 870 | 230 | 620 | COc1cccc2c1C(=O)c1c(O)c3c(c(O)c1C2=O)C[C@@](O)(C(=O)CO)C[C@@H]3O[C@H]1C[C@H](N)[C@H](O)[C@H](C)O1 [DOXORUBICIN] |  |  |  | 

Row | Compound | IC50 (NCI-H417 [5]) [nM] | IC50 (NCI-H69 [6]) [nM] | IC50 (NCI-H460 [7]) [nM] | IC50 (NCI-H358 [8]) [nM] | IC50 (NCI-H417 [1]) [nM] | IC50 (NCI-H460 [2]) [nM] | IC50 (NCI-H358 [3]) [nM] | IC50 (NCI-H69 [4]) [nM]
14 | Cc1c2ccncc2c(C)c2c1[nH]c1ccccc12 [ELLIPTECINE] | 870 | 1800 | 510 | 200 |  |  |  | 
